System: Fibroblast
Assay: Multiplex assay against human fibroblast
Format: toxicity, cell-based
How it was run: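 At seeding, live cells were stained with Hoechst33342, BioTracker Green Microtubule Cytoskeleton Dye, MitoTracker Red and Annexin V Alexa Fluor 680. After compound addition they were imaged on a CQ1 microscope at 37°C and 5% CO2, and CellPathfinder machine-learning gating sorted them into Hoechst high-intensity objects or normal cells, with normal cells further split into healthy, pyknosed or fragmented nuclei and pyknosed cells into mitotic or apoptotic. Tubulin, mitochondrial-mass and membrane-permeability phenotypes are given as per cents of cells with healthy nuclei.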

[1] = 12 h, 1 µM, compound concentration 1 uM, replicate 1
[2] = 12 h, 1 µM, compound concentration 1 uM, replicate 2
[3] = 12 h, 10 µM, compound concentration 10 uM, replicate 1
[4] = 12 h, 10 µM, compound concentration 10 uM, replicate 2
[5] = 24 h, 1 µM, compound concentration 1 uM, replicate 1
[6] = 24 h, 1 µM, compound concentration 1 uM, replicate 2
[7] = 24 h, 10 µM, compound concentration 10 uM, replicate 1
[8] = 24 h, 10 µM, compound concentration 10 uM, replicate 2
[9] = 48 h, 1 µM, compound concentration 1 uM, replicate 1
[10] = 48 h, 1 µM, compound concentration 1 uM, replicate 2
[11] = 48 h, 10 µM, compound concentration 10 uM, replicate 1
[12] = 48 h, 10 µM, compound concentration 10 uM, replicate 2

CN(C)C(=O)Cn1cc(-c2ccc(-c3nnc4ccccn34)cc2)cn1
Population Apoptotic (%) [1]: 57%
Population Fragmented Nuclei (%) [1]: 18%
Population Healthy Nuclei (%) [1]: 60%
Population Hoechst High Intensity Objects (%) [1]: 5%
Population Membrane Permeable-Phenotype (%) [1]: 1%
Population Mitochondria Different-Phenotype (%) [1]: 3%
Population Mitotic Cells (%) [1]: 42%
Population Normal (%) [1]: 94%
Population Pyknosed Nuclei (%) [1]: 21%
Population Tubulin-Different-Phenotype (%) [1]: 22%
Total Cell Count [1]: 139
Population Apoptotic (%) [2]: 55%
Population Fragmented Nuclei (%) [2]: 20%
Population Healthy Nuclei (%) [2]: 58%
Population Membrane Permeable-Phenotype (%) [2]: 7%
Population Mitochondria Different-Phenotype (%) [2]: 7%
Population Mitotic Cells (%) [2]: 44%
Population Pyknosed Nuclei (%) [2]: 20%
Population Tubulin-Different-Phenotype (%) [2]: 42%
Total Cell Count [2]: 152
Population Apoptotic (%) [3]: 52%
Population Fragmented Nuclei (%) [3]: 8%
Population Healthy Nuclei (%) [3]: 63%
Population Hoechst High Intensity Objects (%) [3]: 3%
Population Membrane Permeable-Phenotype (%) [3]: 0%
Population Mitochondria Different-Phenotype (%) [3]: 6%
Population Mitotic Cells (%) [3]: 47%
Population Normal (%) [3]: 96%
Population Pyknosed Nuclei (%) [3]: 28%
Population Tubulin-Different-Phenotype (%) [3]: 31%
Total Cell Count [3]: 140
Population Apoptotic (%) [4]: 39%
Population Fragmented Nuclei (%) [4]: 31%
Population Healthy Nuclei (%) [4]: 38%
Population Hoechst High Intensity Objects (%) [4]: 8%
Population Membrane Permeable-Phenotype (%) [4]: 15%
Population Mitochondria Different-Phenotype (%) [4]: 18%
Population Mitotic Cells (%) [4]: 60%
Population Normal (%) [4]: 91%
Population Pyknosed Nuclei (%) [4]: 29%
Population Tubulin-Different-Phenotype (%) [4]: 70%
Total Cell Count [4]: 123
Population Apoptotic (%) [5]: 56%
Population Fragmented Nuclei (%) [5]: 23%
Population Healthy Nuclei (%) [5]: 60%
Population Hoechst High Intensity Objects (%) [5]: 0%
Population Membrane Permeable-Phenotype (%) [5]: 2%
Population Mitochondria Different-Phenotype (%) [5]: 1%
Population Mitotic Cells (%) [5]: 43%
Population Normal (%) [5]: 99%
Population Pyknosed Nuclei (%) [5]: 16%
Population Tubulin-Different-Phenotype (%) [5]: 25%
Total Cell Count [5]: 144
Population Apoptotic (%) [6]: 54%
Population Hoechst High Intensity Objects (%) [6]: 4%
Population Membrane Permeable-Phenotype (%) [6]: 4%
Population Mitochondria Different-Phenotype (%) [6]: 3%
Population Mitotic Cells (%) [6]: 45%
Population Normal (%) [6]: 95%
Population Tubulin-Different-Phenotype (%) [6]: 41%
Total Cell Count [6]: 142
Population Apoptotic (%) [7]: 65%
Population Fragmented Nuclei (%) [7]: 10%
Population Healthy Nuclei (%) [7]: 65%
Population Hoechst High Intensity Objects (%) [7]: 5%
Population Membrane Permeable-Phenotype (%) [7]: 2%
Population Mitochondria Different-Phenotype (%) [7]: 5%
Population Mitotic Cells (%) [7]: 34%
Population Normal (%) [7]: 94%
Population Pyknosed Nuclei (%) [7]: 24%
Population Tubulin-Different-Phenotype (%) [7]: 25%
Total Cell Count [7]: 140
Population Apoptotic (%) [8]: 26%
Population Fragmented Nuclei (%) [8]: 36%
Population Healthy Nuclei (%) [8]: 40%
Population Hoechst High Intensity Objects (%) [8]: 9%
Population Membrane Permeable-Phenotype (%) [8]: 10%
Population Mitochondria Different-Phenotype (%) [8]: 6%
Population Mitotic Cells (%) [8]: 73%
Population Normal (%) [8]: 90%
Population Pyknosed Nuclei (%) [8]: 22%
Population Tubulin-Different-Phenotype (%) [8]: 71%
Total Cell Count [8]: 126
Population Apoptotic (%) [9]: 58%
Population Fragmented Nuclei (%) [9]: 22%
Population Healthy Nuclei (%) [9]: 61%
Population Hoechst High Intensity Objects (%) [9]: 1%
Population Membrane Permeable-Phenotype (%) [9]: 4%
Population Mitochondria Different-Phenotype (%) [9]: 4%
Population Mitotic Cells (%) [9]: 41%
Population Normal (%) [9]: 98%
Population Pyknosed Nuclei (%) [9]: 16%
Population Tubulin-Different-Phenotype (%) [9]: 29%
Total Cell Count [9]: 151
Population Apoptotic (%) [10]: 42%
Population Fragmented Nuclei (%) [10]: 28%
Population Healthy Nuclei (%) [10]: 52%
Population Hoechst High Intensity Objects (%) [10]: 5%
Population Membrane Permeable-Phenotype (%) [10]: 6%
Population Mitochondria Different-Phenotype (%) [10]: 2%
Population Mitotic Cells (%) [10]: 57%
Population Normal (%) [10]: 94%
Population Pyknosed Nuclei (%) [10]: 18%
Population Tubulin-Different-Phenotype (%) [10]: 46%
Total Cell Count [10]: 147
Population Apoptotic (%) [11]: 52%
Population Fragmented Nuclei (%) [11]: 16%
Population Healthy Nuclei (%) [11]: 66%
Population Hoechst High Intensity Objects (%) [11]: 2%
Population Membrane Permeable-Phenotype (%) [11]: 0%
Population Mitochondria Different-Phenotype (%) [11]: 2%
Population Mitotic Cells (%) [11]: 47%
Population Normal (%) [11]: 97%
Population Pyknosed Nuclei (%) [11]: 17%
Population Tubulin-Different-Phenotype (%) [11]: 38%
Total Cell Count [11]: 137
Population Apoptotic (%) [12]: 60%
Population Fragmented Nuclei (%) [12]: 44%
Population Healthy Nuclei (%) [12]: 47%
Population Hoechst High Intensity Objects (%) [12]: 3%
Population Membrane Permeable-Phenotype (%) [12]: 18%
Population Mitochondria Different-Phenotype (%) [12]: 8%
Population Mitotic Cells (%) [12]: 40%
Population Normal (%) [12]: 96%
Population Pyknosed Nuclei (%) [12]: 7%
Population Tubulin-Different-Phenotype (%) [12]: 73%
Total Cell Count [12]: 131

— ChEMBL document CHEMBL5058577, “EUbOPEN Chemogenomics Library 2 (Multiplex)” (2022)
